Experimental findings from ChEMBL document CHEMBL1154474, “Pharmacophore based discovery of potential antimalarial agent targeting haem detoxification pathway” (Eur J Med Chem, 2008) are described below.

Several values for one entry are separate records, joined by “and”; a condition that tells them apart may be missing. Equal values may be shown once. Where a name gives a salt, the structure may show the parent alone.

Series [1] has as its system Plasmodium falciparum. The series can be described thus: Antimalarial activity against chloroquine-resistant Plasmodium falciparum K1. In kind it is functional, organism-based.
Series [2] relates to Plasmodium falciparum. The series can be described thus: Antimalarial activity against chloroquine and pyrimethamine-resistant Plasmodium falciparum K1 after 24 hrs by [3H]hypoxanthine uptake. The series is classed as functional, organism-based.
Series [3] deals with Plasmodium falciparum. The series can be described thus: Antimalarial activity against chloroquine-resistant Plasmodium falciparum K1 after 48 hrs by [G-3H]hypoxanthine uptake. In kind it is functional, organism-based. The conditions noted are these: K1, 48 h.
Series [4] is described as follows: Ionisation constant for the compound. The series is classed as physicochemical. An outline of the steps: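 Spectrophotometric pKa determination on a UV spectrometer, with measurements in buffers from pH 5.8 to 11.2 and in 0.1 M NaOH and 0.1 M HCl. The pH 5.8–8.0 buffers were made from 0.1 M KH2PO4/K2HPO4, and the pH 8.4–11.2 buffers from 0.1 M glycine with 0.1 M NaOH. Two constants (pKa1, pKa2) were reported.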

For series [5], the system named is Plasmodium falciparum. The series can be described thus: Antimalarial activity against chloroquine-resistant Plasmodium falciparum K1 after 72 hrs. The series is classed as functional, organism-based. The following applies: K1, 72 h.
Series [6] has as its system Plasmodium falciparum. The series can be described thus: Antimalarial activity against chloroquine-resistant Plasmodium falciparum K1 by [3H]hypoxanthine uptake. In kind it is functional, organism-based.

In turn, `C[n+]1c2ccccc2cc2[nH]c3c([N+](=O)[O-])cccc3c21` gave an IC50 in the series on Plasmodium falciparum [1] of 6.3 µM. In the series on Plasmodium falciparum [2] (Plasmodium falciparum, K1), `CS(=O)(=O)Nc1ccc(Nc2c3ccc(Cl)cc3nc3cc(Cl)ccc23)cc1` yielded an IC50 of 0.35 µM.

Compound `CN(C)CCCN(C)CCCN1c2ccccc2Sc2ccccc21` returned an IC50 with Plasmodium falciparum [1] of 1 µM. As to `CCN(CC)Cc1cc(Nc2ccnc3cc(Cl)ccc23)cc(-c2ccc(Cl)cc2)c1` [DEHYDROXY TEBAQUINE], in the series on Plasmodium falciparum [3], it took 0.0693 µM to reach half-maximal inhibition (IC50). As to `CN(C)CCCC(=O)Nc1ccc2c(c1)Sc1ccc(Cl)cc1N2C`, in the series with Plasmodium falciparum [1], the IC50 is 7 µM. In the series with Plasmodium falciparum [3], `CCN(CC)Cc1cc(Cc2ccnc3cc(Cl)ccc23)ccc1O` displayed a half-maximal inhibitory concentration (IC50) of 0.018 µM. The compound `C=CC1CN2CCC1C[C@H]2[C@H](O)c1ccnc2ccc(OC)cc12` (single isomer, unassigned) [QUININE] showed an IC50 in the series with Plasmodium falciparum [3] of 0.081 µM. The compound `CCNCc1cc(Cc2ccnc3cc(Cl)ccc23)ccc1O` came in with an IC50 in the series with Plasmodium falciparum [3] of 0.0388 µM. Compound `Oc1c(CN2CCCC2)cc(Nc2c3ccccc3nc3cc(Cl)ccc23)cc1CN1CCCC1` yielded an IC50 in the series on Plasmodium falciparum [3] of 0.0091 µM.

On to `C[n+]1c2ccc(Cl)c(Cl)c2cc2[nH]c3ccccc3c21`, for which the IC50 with Plasmodium falciparum [1] stood at 0.44 µM.

In the series on Plasmodium falciparum [1], `C[n+]1c2ccccc2cc2[n-]c3ccccc3c21` [CRYPTOLEPINE HYDROCHLORIDE] had an IC50 of 100 µM. Compound `CN(C)CCCN(CCCN(C)C)CCCN1c2ccccc2Sc2ccc(Cl)cc21` had an IC50 in the series with Plasmodium falciparum [1] of 0.42 µM. `CC(C)(C)NCc1cc(Nc2ccnc3cc(Cl)ccc23)cc(-c2ccc(Cl)cc2)c1O` [TEBUQUINE] returned a 50% inhibitory concentration (IC50) in the series on Plasmodium falciparum [3] of 0.013 µM. Consider `CN(CCCNc1nc2ccc(Cl)cc2n2cccc12)CCCNc1nc2ccc(Cl)cc2n2cccc12`, for which the IC50 in the series with Plasmodium falciparum [1] was 0.28 µM. `NS(=O)(=O)c1ccc(Nc2c3ccc(Cl)cc3nc3cc(Cl)ccc23)cc1` registered a concentration for half-maximal inhibition (IC50) in the series on Plasmodium falciparum [2] (Plasmodium falciparum, K1) of 0.62 µM. The compound `CCOc1ccc(/C=C/C(=N\NC(=O)c2cccnc2)c2ccc(O)cc2)cc1OC` showed a pKa in series [4] of 6.87. `CN(C)CCCN1c2ccc(NCc3cnc[nH]3)cc2Sc2ccc(Cl)cc21` came in with an IC50 in the series on Plasmodium falciparum [1] of 1.8 µM. As to `C[n+]1c2ccc(Br)cc2cc2[nH]c3ccc([N+](=O)[O-])cc3c21`, in the series with Plasmodium falciparum [1], inhibition was half-maximal at 100 µM (IC50). In the case of `CN(C)CCC/N=C1\CC(c2ccc(Cl)cc2Cl)CC2Nc3ccc(Cl)cc3C(=O)C12` (centres undefined), in the series with Plasmodium falciparum [5], the IC50 worked out at 0.0095 µM. `CC(CCCN)Nc1ccnc2cc(Cl)ccc12` (centres undefined) [BIDESETHYL CHLOROQUINE] returned an IC50 in the series on Plasmodium falciparum [3] of 1.34 µM. Consider `CS(=O)(=O)Nc1ccc(Nc2c3ccccc3nc3cc(Cl)ccc23)cc1`, for which the IC50 with Plasmodium falciparum [2] (Plasmodium falciparum, K1) was found to be 1 µM. With `C[n+]1c2ccc(Cl)cc2cc2[nH]c3cc(Cl)ccc3c21`, in the series with Plasmodium falciparum [1], the IC50 turned out to be 0.045 µM.

Turning to `NCc1cc(Cc2ccnc3cc(Cl)ccc23)ccc1O`, half-maximal inhibition in the series on Plasmodium falciparum [3] (IC50) was put at 0.166 µM.

Compound `CCCCN(CCCC)CCC(C)c1cc2c(Cl)cc(Cl)cc2c2cc(C(F)(F)F)ccc12` (centres undefined) had an IC50 in the series on Plasmodium falciparum [3] of 0.0028 µM.

With `N=C(N)c1ccc(/C=C/c2ccc(C(=N)N)cc2)cc1` [STILBAMIDINE], the IC50 in the series with Plasmodium falciparum [6] was determined as 0.027 µM. The compound `N=C(N)c1ccc(OCCCOc2ccc(C(=N)N)cc2)cc1` [PROPAMIDINE] came in with an IC50 in the series with Plasmodium falciparum [6] of 0.0056 µM.

Take `C=C[C@@H]1CN2CC[C@@H]1C[C@H]2[C@H](O)c1ccnc2ccccc12`: the midpoint of inhibition in the series with Plasmodium falciparum [3], the IC50, lay at 0.0562 µM. Turning to `CCN(CC)CCCC(C)Nc1cc(CCCCCCCCCCc2cc(NC(C)CCCN(CC)CC)c3ccccc3n2)nc2ccccc12` (centres undefined), it took 0.017 µM to reach half-maximal inhibition in the series on Plasmodium falciparum [1] (IC50). In the case of `CN(C)c1ccc(Nc2c3ccccc3nc3cc(Cl)ccc23)cc1`, the IC50 in the series on Plasmodium falciparum [2] (Plasmodium falciparum, K1) was 1.1 µM. `C=CC1CN2CCC1C[C@@H]2[C@@H](O)c1ccnc2ccc(OC)cc12` (single isomer, unassigned) [QUINIDINE] yielded an IC50 in the series on Plasmodium falciparum [3] of 0.051 µM. The same measure, in the same setting: under `CCN(CC)CCCC(C)NC1=CC=NCC1` (centres undefined) stands 15.1 µM. For `CCN(CC)CCCC(C)Nc1cc(CCCCCCCCCCCCc2cc(NC(C)CCCN(CC)CC)c3ccccc3n2)nc2ccccc12` (centres undefined), inhibition in the series on Plasmodium falciparum [1] was half-maximal at 0.016 µM (IC50). As to `CCN(CC)Cc1cc(Nc2ccncc2)ccc1O`, the midpoint of inhibition in the series on Plasmodium falciparum [3], the IC50, lay at 1.3 µM. In turn, `C[n+]1c2ccccc2c(C(=O)O)c2[nH]c3ccc(Br)cc3c21` came in with an IC50 in the series on Plasmodium falciparum [1] of 0.26 µM. In turn, `CN(C)CCCC(=O)Nc1ccc2c(c1)Sc1ccc(Cl)cc1N2CCCN(C)C` yielded an IC50 in the series on Plasmodium falciparum [1] of 2 µM.

Take `Oc1ccc(Nc2ccnc3cc(Cl)ccc23)cc1`: the IC50 in the series on Plasmodium falciparum [3] turned out to be 2.3 µM. `N=C(N)c1ccc(/N=N/Nc2ccc(C(=N)N)cc2)cc1` [DIMINAZENE] registered a half-inhibitory concentration (IC50) with Plasmodium falciparum [6] of 0.19 µM.

With `C[n+]1c2ccccc2cc2[nH]c3cc([N+](=O)[O-])cc([N+](=O)[O-])c3c21`, half-maximal inhibition in the series with Plasmodium falciparum [1] (IC50) required 0.65 µM. Consider `CN(C)c1ccc(Nc2c3ccccc3nc3cc(N)ccc23)cc1`, for which the IC50 in the series on Plasmodium falciparum [2] was 0.8 µM and 0.35 µM. Take `CCN(CC)Cc1cc(Nc2ccnc3cc(Cl)ccc23)cc(-c2ccc(Cl)cc2)c1F`: the IC50 in the series with Plasmodium falciparum [3] came out at 0.069 µM. In the series with Plasmodium falciparum [3], `CCN(CC)CCCC(C)Nc1c2ccc(Cl)cc2nc2ccc(OC)cc12` (centres undefined) [QUINACRINE] gave an IC50 of 0.043 µM. As for `Oc1ccc(Cc2ccnc3cc(Cl)ccc23)cc1CN1CCCC1`, inhibition in the series with Plasmodium falciparum [3] was half-maximal at 0.0115 µM (IC50). `O=C1CC(c2ccc(C(F)(F)F)cc2)CC2C1C(=O)c1cc(Cl)ccc1N2O` (centres undefined) registered an IC50 in the series with Plasmodium falciparum [5] of 0.4 µM. Regarding `CC(CCCN1CCCC1)Nc1ccnc2cc(Cl)ccc12` (centres undefined) [Chloroquine-pyrolidinyl], 0.0896 µM corresponded to half-maximal inhibition in the series on Plasmodium falciparum [3] (IC50). With `O=C1CC(c2ccc(Cl)cc2Cl)CC2Sc3ccc(Cl)cc3C(=O)C12` (centres undefined), the 50% inhibitory concentration (IC50) with Plasmodium falciparum [5] is 0.016 µM.

As to `CC(C)(C)NCc1cc(Cc2ccnc3cc(Cl)ccc23)ccc1O`, the midpoint of inhibition in the series with Plasmodium falciparum [3], the IC50, lay at 0.0091 µM. `CNc1ccc(Nc2c3ccccc3nc3cc(Cl)ccc23)cc1` gave an IC50 in the series with Plasmodium falciparum [2] (Plasmodium falciparum, K1) of 1.2 µM. On to `C=C[C@@H]1CN2CC[C@@H]1C[C@@H]2[C@@H](O)c1ccnc2ccccc12`, for which the half-maximal inhibitory concentration (IC50) with Plasmodium falciparum [3] amounted to 0.0906 µM. `CC(c1cc(C(F)(F)F)nc2c(C(F)(F)F)cccc12)C1CCCCN1` (centres undefined): the IC50 in the series with Plasmodium falciparum [3] turned out to be 0.0094 µM.
